# Measured values pooled from the literature.
# Lines come from different studies, so protocols differ.
# Target: Dual specificity tyrosine-phosphorylation-regulated kinase 3 (DYRK3, Homo sapiens, UniProt O43781)
# Sequence (O43781 1-588, as in one of the studies): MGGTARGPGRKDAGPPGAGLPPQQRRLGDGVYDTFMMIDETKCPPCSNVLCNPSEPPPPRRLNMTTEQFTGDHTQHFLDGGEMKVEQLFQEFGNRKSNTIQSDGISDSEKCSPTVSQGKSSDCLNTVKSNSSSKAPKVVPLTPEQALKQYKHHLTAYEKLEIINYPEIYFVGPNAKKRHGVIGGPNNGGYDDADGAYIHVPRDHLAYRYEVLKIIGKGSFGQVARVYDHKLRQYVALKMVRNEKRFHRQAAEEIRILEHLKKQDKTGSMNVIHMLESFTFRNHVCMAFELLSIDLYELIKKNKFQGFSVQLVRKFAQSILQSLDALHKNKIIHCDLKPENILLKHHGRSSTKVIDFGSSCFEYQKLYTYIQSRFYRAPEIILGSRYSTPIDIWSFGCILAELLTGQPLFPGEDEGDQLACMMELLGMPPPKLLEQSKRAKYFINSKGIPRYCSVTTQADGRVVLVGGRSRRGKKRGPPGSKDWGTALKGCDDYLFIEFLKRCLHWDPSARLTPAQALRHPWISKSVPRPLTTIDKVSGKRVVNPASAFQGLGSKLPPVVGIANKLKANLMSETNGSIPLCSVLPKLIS
Compound,test,conditions,quantity,value
COc1cc2ncnc(Nc3ccc(Oc4ccccc4)c(C)c3C)c2cc1OC,"enzyme activity, inhibitor",1 µM,inhibition,-3%
O=C(Nc1cnn(-c2csc(C(=O)NC3COC3)c2)c1)Nc1ccccc1Cl,"enzyme activity, inhibitor",5 µM,remaining activity,93.3%
CC/C(=N\NC(=O)NCc1cccc(O)c1)c1ccc(O)c(C)c1O,"enzyme activity, inhibitor",0.1 µM,inhibition,1.6%
Cn1cnc(Br)c1C1=CN(c2ncnc3[nH]cnc23)CCS1,"enzyme activity, inhibitor, radiometric",2 µM,inhibition,98%
COc1cccc(CCNc2nc3cc(C(=O)O)ccc3c3cnccc23)c1,"enzyme activity, inhibitor, radiometric",1 µM,remaining activity,11%
Cn1cncc1C1=CN(c2ncnc3[nH]cnc23)CCS1,"enzyme activity, inhibitor, radiometric",2 µM,inhibition,90.9%
O=C(O)c1ccc2c(c1)nc(NCc1ccccc1)c1ncncc12,"enzyme activity, inhibitor, radiometric",1 µM,remaining activity,31%
COc1cc(/C=C/C(=O)CC(=O)/C=C/c2ccc(O)c(OC)c2)ccc1O,"enzyme activity, inhibitor",1 µM,activity vs control,11%
O=C(O)c1ccc2c(c1)nc(NCCc1cccc(F)c1)c1ccncc12,"enzyme activity, inhibitor, radiometric",1 µM,remaining activity,7%
Oc1cccc(-c2nc(N3CCOCC3)c3oc4ncccc4c3n2)c1,"enzyme activity, inhibitor",10 µM,remaining activity,64%
O=C(O)c1ccc2c(c1)nc(Nc1ccc(F)c(Cl)c1)c1ncncc12,"enzyme activity, inhibitor, radiometric",1 µM,remaining activity,8%
N#CCCc1ccc2c(c1)-c1[nH]c3ccc([N+](=O)[O-])cc3c1CC(=O)N2,cell-free assay,0.5 µM,remaining signal,97.6%
COc1cc(-c2cc(-c3ccc(N4CCNCC4)cc3)cnc2C)cc(OC)c1OC,"enzyme activity, inhibitor",0.1 µM,inhibition,1%
